Laboratory results: ChEMBL document CHEMBL4334549, “Functionalized Naphthalimide-4-aminoquinoline Conjugates as Promising Antiplasmodials, with Mechanistic Insights” (ACS Med Chem Lett, 2020)
The source made the active and inactive calls. The calls are words filed in the database; no cut-off is given here.

How the values were obtained:
[1] = test system: Plasmodium falciparum; assay: Antiplasmodial activity against D-sorbitol synchronized ring stage of chloroquine-resistant Plasmodium falciparum W2 assessed as parasite growth inhibition measured after 48 hrs by YOYO-1 dye based FACSort flow cytometry analysis; assay type: functional, organism-based; conditions: W2, 48 h
[2] = Selectivity index, ratio of IC50 for African green monkey Vero cells to IC50 for D-sorbitol synchronized ring stage of chloroquine-resistant Plasmodium falciparum W2; assay type: toxicity; conditions: read-out: Ratio IC50
[3] = test system: Vero; assay: Cytotoxicity against African green monkey Vero cells measured after 24 hrs by resazurin dye based fluorescence assay; assay type: cell-based; conditions: Chlorocebus sabaeus
[4] = test system: Heme; assay: Binding affinity to monomeric heme assessed as heme-compound complex formation at 1:1 ratio in aqueous DMSO solution at 5 micromol by mass spectrometry analysis
[5] = test system: Plasmodium falciparum; assay: Potency index, ratio of chloroquine IC50 to compound IC50 for antiplasmodial activity against D-sorbitol synchronized ring stage of chloroquine-resistant Plasmodium falciparum W2 assessed as parasite growth inhibition measured after 48 hrs by YOYO-1 dye based FACSort flow cytometry analysis; assay type: functional
[6] = test system: Heme; assay: Binding affinity to monomeric heme assessed as heme-compound complex formation by measuring shifting and broadening of the peaks by 1H-NMR analysis
[7] = test system: Heme; assay: Binding affinity to monomeric heme assessed as binding constant in HEPES buffer in aqueous DMSO solution at pH 7.4 by UV-vis spectrophotometric titration analysis
How it was run: (§1)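 Monomeric hemin (12 μM) in 40% DMSO with 0.02 M HEPES, pH 7.4, was titrated with compound at 0–18 μM. The drop in the 401 nm monomeric-heme band was followed by UV-vis. Log K was obtained by nonlinear least-squares fitting of the titration curves. A DMSO solvent control was included.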

[8] = test system: Heme; assay: Binding affinity to monomeric heme assessed as binding constant in MES buffer in aqueous DMSO solution at pH 5.6 by UV-vis spectrophotometric titration analysis
How it was run: (§2)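 Monomeric hemin (12 μM) in aqueous DMSO with 0.02 M MES, pH 5.6, was titrated with compound at 0–16 μM. Loss of the 401 nm monomeric-heme absorbance was monitored by UV-vis. Binding constant (log K) came from nonlinear least-squares fitting of the titration curves, with a DMSO solvent control.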

[9] = test system: Heme; assay: Binding affinity to monomeric heme assessed as decrease in band intensity in MES buffer in aqueous DMSO solution at pH 5.6 by UV-vis spectrophotometric titration analysis; how it was run: as §2
[10] = test system: Heme; assay: Binding affinity to monomeric heme assessed as decrease in band intensity in HEPES buffer in aqueous DMSO solution at pH 7.4 by UV-vis spectrophotometric titration analysis; how it was run: as §1
[11] = test system: Plasmodium falciparum; assay: Antiplasmodial activity against sorbitol synchronized CQ-resistant Plasmodium falciparum W2 assessed as parasite growth inhibition after 48 hrs by SYBR Green I-based fluorescence assay; conditions: W2, 48 h

Row | Compound | IC50 [1] [µM] | selectivity ratio [2] | IC50 [3] [µM] | also measured
1 | O=C1c2cccc3c(Br)ccc(c23)C(=O)N1CCCNc1ccnc2cc(Cl)ccc12 | 0.0597 | 179 | 10.7 | –
2 | O=C1c2cccc3c(Br)ccc(c23)C(=O)N1CCNc1ccnc2cc(Cl)ccc12 | 0.053 | 147 | 7.79 | –
3 | O=C1c2cccc3c(N4CCN(CCO)CC4)ccc(c23)C(=O)N1CCCNc1ccnc2cc(Cl)ccc12 | 0.0154 | 4190 | 64.8 | Activity [4]: Active; Ratio IC50 [5]: 15; Activity [6]: Active; log K [7]: 6.33; log K [8]: 6.06; Activity [9]: Active; Activity [10]: Active
4 | CC(C)[C@@H](C(=O)N[C@H](Cc1ccccc1)[C@@H](O)CN1CCN(Cc2ccc(Br)cc2)CC1)N1C(=O)c2ccccc2C1=O | – | – | – | IC50 [11]: 3.01 µM
5 | O=C1c2cccc3c(Br)ccc(c23)C(=O)N1CCCCCCCCNc1ccnc2cc(Cl)ccc12 | 0.562 | 315 | 177 | –
6 | O=C1c2cccc3c(N4CCN(CCO)CC4)ccc(c23)C(=O)N1CCCCNc1ccnc2cc(Cl)ccc12 | 0.0201 | 1580 | 31.9 | –
7 | O=C1c2cccc3c(N4CCOCC4)ccc(c23)C(=O)N1CCCCCCNc1ccnc2cc(Cl)ccc12 | 0.0842 | – | 184 | –
8 | O=C1c2cccc3c(N4CCOCC4)ccc(c23)C(=O)N1CCCNc1ccnc2cc(Cl)ccc12 | 0.0669 | 1030 | 69 | –
9 | O=C1c2cccc3c(N4CCOCC4)ccc(c23)C(=O)N1CCCCCCCCNc1ccnc2cc(Cl)ccc12 | 3.97 | 44.1 | 175 | –
10 | O=C1OC(=O)c2ccc(Br)c3cccc1c23 | > 10 | – | 361 | –
11 | O=C1c2cccc3c(Br)ccc(c23)C(=O)N1CCCCNc1ccnc2cc(Cl)ccc12 | 0.0533 | 262 | 13.9 | –
12 | O=C1c2cccc3c(N4CCN(CCO)CC4)ccc(c23)C(=O)N1CCCCCCNc1ccnc2cc(Cl)ccc12 | 0.12 | 109 | 13.1 | –
13 | O=C1OC(=O)c2cccc3cccc1c23 [1,8-NAPHTHALIC ANHYDRIDE] | > 10 | – | 505 | –
14 | O=C1c2cccc3cccc(c23)C(=O)N1CCCCCCNc1ccnc2cc(Cl)ccc12 | 0.39 | 560 | 218 | –
15 | O=C1c2cccc3c(N4CCCCC4)ccc(c23)C(=O)N1CCCCCCNc1ccnc2cc(Cl)ccc12 | 0.13 | 1420 | 185 | –
16 | O=C1c2cccc3c(N4CCN(CCO)CC4)ccc(c23)C(=O)N1CCCCCCCCNc1ccnc2cc(Cl)ccc12 | 0.215 | 797 | 171 | –
17 | O=C1c2cccc3cccc(c23)C(=O)N1CCNc1ccnc2cc(Cl)ccc12 | 0.056 | 4440 | 249 | –
18 | O=C1c2cccc3c(N4CCCCC4)ccc(c23)C(=O)N1CCCNc1ccnc2cc(Cl)ccc12 | 0.0512 | 3910 | 200 | –
19 | O=C1c2cccc3cccc(c23)C(=O)N1CCCNc1ccnc2cc(Cl)ccc12 | 0.147 | 21.4 | 3.14 | –
20 | O=C1c2cccc3c(Br)ccc(c23)C(=O)N1CCCCCCNc1ccnc2cc(Cl)ccc12 | 0.162 | 1150 | 186 | –
21 | O=C1c2cccc3c(N4CCN(CCO)CC4)ccc(c23)C(=O)N1CCNc1ccnc2cc(Cl)ccc12 | 0.0411 | 1100 | 45.2 | –
22 | O=C1c2cccc3c(N4CCOCC4)ccc(c23)C(=O)N1CCNc1ccnc2cc(Cl)ccc12 | 0.121 | 221 | 26.8 | –
23 | O=C1c2cccc3c(N4CCOCC4)ccc(c23)C(=O)N1CCCCNc1ccnc2cc(Cl)ccc12 | 0.237 | 52.6 | 12.5 | –
24 | O=C1c2cccc3c(N4CCCCC4)ccc(c23)C(=O)N1CCCCNc1ccnc2cc(Cl)ccc12 | 0.0961 | 352 | 33.8 | –
25 | O=C1c2cccc3c(N4CCCCC4)ccc(c23)C(=O)N1CCCCCCCCNc1ccnc2cc(Cl)ccc12 | 0.438 | 401 | 176 | –
26 | O=C1c2cccc3cccc(c23)C(=O)N1CCCCCCCCNc1ccnc2cc(Cl)ccc12 | 0.357 | 576 | 206 | –
27 | O=C1c2cccc3c(N4CCCCC4)ccc(c23)C(=O)N1CCNc1ccnc2cc(Cl)ccc12 | 0.149 | 851 | 126 | –
28 | O=C1c2cccc3cccc(c23)C(=O)N1CCCCNc1ccnc2cc(Cl)ccc12 | 0.0407 | 186 | 7.58 | –
